Converted amounts (≈) assume the structure as drawn. The source made the active and inactive calls.
Assays:
[1] = system: Enterococcus faecalis; assay: Antibacterial activity against vancomycin-resistant Enterococcus faecalis ATCC 51299 after 14 serial passages measured after 18 hrs by broth microdillution method; type: functional
Outline: (§1)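 Multi-step selection over 14 passages in two weeks. McFarland 0.5 inoculum diluted 1:300 in TSB (E. faecalis) or BHI (E. faecium) to 1 × 10^5 CFU/mL. Each passage reinoculated at ~5 × 10^5 CFU/mL from the sub-inhibitory well of the previous plate. Compounds serially diluted in triplicate, incubated ≥18 h at 37 °C, MIC read visually. Resistance defined as >4-fold MIC rise.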

[2] = system: Enterococcus faecium; assay: Bactericidal activity against Enterococcus faecium after 18 to 22 hrs by broth microdilution method; type: functional
Outline: (§2)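 MBC determined after the broth microdilution MIC. 5 μL aliquots plated onto TSA (E. faecalis) or BHI agar (E. faecium) and incubated at 37 °C for 18–22 h. MBC is the concentration giving >99% reduction in cell count, reported as MBC50.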

[3] = system: Enterococcus faecium; assay: Antibacterial activity against vancomycin-resistant Enterococcus faecium ATCC HM-968 assessed as ratio of MIC after and before 3 serial passages measured after 18 hrs by broth microdillution method; type: functional
Outline: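 Multi-step resistance selection: 0.5 McFarland suspension diluted 1:300 in BHI to a starting 1 × 10^5 CFU/mL. Broth microdilution MIC repeated for 14 passages over two weeks, each reseeded at ~5 × 10^5 CFU/mL from the sub-inhibitory well of the previous passage. Serial dilutions in triplicate, 37 °C for at least 18 h, MIC read visually. Resistance defined as a >4-fold MIC rise.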

[4] = system: Enterococcus faecium; assay: Bacteriostatic activity against vancomycin-resistant Enterococcus faecium ATCC 700221 assessed as reduction in CFU at 4 times MIC after 24 hrs; type: functional
Outline: (§3)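 Late-log cells diluted to ~5 × 10^6 CFU/mL and exposed in triplicate to 4 × MIC, in TSB (E. faecalis HM-201) or BHI (E. faecium ATCC 700221) at 37 °C. Sampled at 0, 2, 4, 6, 8, 10, 12 and 24 h, diluted serially in PBS and plated on TSA or BHI agar. CFU/mL counted after 18–22 h. DMSO served as negative control.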

[5] = system: Enterococcus faecium; assay: Antibacterial activity against Enterococcus faecium clinical isolates after 18 to 22 hrs by broth microdilution method; type: functional
Outline: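 Enterococcus faecium grown in BHI. MIC by CLSI broth microdilution, 37 °C for 18–22 h. Lowest concentration with no visible growth taken as MIC, reported as MIC50 across the isolates.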

[6] = system: Enterococcus faecalis; assay: Ratio of MBC50 to MIC50 for Enterococcus faecalis clinical isolates; type: functional
Outline: (§4)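 MIC by CLSI broth microdilution in TSB (E. faecalis) or BHI (E. faecium), 37 °C for 18–22 h, taken as the lowest concentration without visible growth. For MBC, 5 μL aliquots were spotted onto TSA (E. faecalis) or BHI agar (E. faecium) and incubated 37 °C for 18–22 h; MBC is the concentration giving >99% drop in count. MIC50/MBC50 cover 50% of isolates.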

[7] = system: Escherichia coli; assay: Antibacterial activity against Escherichia coli 1411 after 18 to 22 hrs in absence of colistin by broth microdilution method; type: functional
Outline: (§5)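 Broth microdilution per CLSI guidelines. Gram-negatives grown in TSB. Each strain tested alone and again with colistin at ¼ × MIC to permeabilize the outer membrane. Plates incubated at 37 °C for 18–22 h. MIC read as the lowest concentration showing no visible growth.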

[8] = system: Escherichia coli; assay: Antibacterial activity against Escherichia coli 1411 harboring delta-acrAB after 18 to 22 hrs in absence of colistin by broth microdilution method; type: functional
[9] = system: Enterococcus faecalis; assay: Bactericidal activity against Enterococcus faecalis clinical isolates after 18 to 22 hrs by broth microdilution method; type: functional; outline: as §2
[10] = system: Enterococcus faecium; assay: Ratio of MBC50 to MIC50 for Enterococcus faecium clinical isolates; type: functional; outline: as §4
[11] = system: Enterococcus faecium; assay: Bactericidal activity against Vancomycin-resistant Enterococcus faecium clinical isolates after 18 to 22 hrs by broth microdilution method; type: functional
Outline: (§6)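 MBC follows the broth microdilution MIC. 5 μL aliquots spotted onto TSA (E. faecalis) or BHI agar (E. faecium), incubated 37 °C for 18–22 h. MBC is the concentration giving >99% reduction in bacterial count. MBC50 is the value for 50% of isolates.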

[12] = system: Enterococcus faecium; assay: Antibacterial activity against vancomycin-resistant Enterococcus faecium ATCC 700221 after 18 to 22 hrs in absence of colistin by broth microdilution method; type: functional
[13] = system: Enterococcus faecalis; assay: Bactericidal activity against vancomycin-resistant Enterococcus faecalis clinical isolates after 18 to 22 hrs by broth microdilution method; type: functional; outline: as §6
[14] = system: Enterococcus faecalis; assay: Bacteriostatic activity against vancomycin-resistant Enterococcus faecalis HM-201 assessed as reduction in CFU at 4 times MIC after 24 hrs; type: functional; outline: as §3
[15] = system: Caenorhabditis elegans; assay: Toxicity in Caenorhabditis elegans AU37 assessed as worm survival at 20 ug/ml after 24 hrs by microscopic analysis; conditions: caenorhabditis elegans, 24 h
Outline: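 Adult C. elegans AU37, 15–20 per well, exposed in triplicate to 10 or 20 μg/mL, with sterile water as negative control. Viability checked by microscopy. Result reported as percent viable worms after 24 h exposure.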

[16] = system: Enterobacter cloacae; assay: Antibacterial activity against Enterobacter cloacae BAA-1154 after 18 to 22 hrs in absence of colistin by broth microdilution method; type: functional
[17] = system: HRT-18 cell line; assay: Cytotoxicity against human HRT18 cells assessed as reduction in cell viability up to 40 ug/ml after 2 hrs by MTS assay; type: cell-based; conditions: hrt-18, 2 h
Outline: (§7)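 HRT-18 cells maintained in RPMI-1640 with 10% fetal horse serum at 37 °C, 5% CO2. Exposed to 5, 10, 20 or 40 μg/mL for 2 or 24 h, then MTS added and absorbance read at 490 nm. Viability expressed relative to untreated cells, n ≥ 3, one-way ANOVA with Dunnett's test.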

[18] = system: Klebsiella pneumoniae; assay: Antibacterial activity against Klebsiella pneumoniae BAA-1706 after 18 to 22 hrs in absence of colistin by broth microdilution method; type: functional
[19] = system: Enterobacter cloacae; assay: Antibacterial activity against Enterobacter cloacae BAA-1154 after 18 to 22 hrs in presence of 1/4 times MIC colistin by broth microdilution method; type: functional; outline: as §5
[20] = system: Enterococcus faecalis; assay: Antibacterial activity against Enterococcus faecalis clinical isolates after 18 to 22 hrs by broth microdilution method; type: functional
Outline: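 CLSI broth microdilution against panels of enterococcal isolates. E. faecalis grown in TSB, E. faecium in BHI, 37 °C for 18–22 h. MIC is the lowest concentration without visible growth. MIC50 is the value inhibiting 50% of isolates in each group.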

[21] = system: Enterococcus faecalis; assay: Synergistic antimicrobial activity against Enterococcus faecalis ATCC 49533 after 20 hrs in presence of ciprofloxacin by checkerboard assay; type: functional
Outline: (§8)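 Checkerboard in TSB with a starting inoculum of 1×10^5 CFU/mL. Compound and antibiotic diluted from 2× or 4× MIC along perpendicular axes. Incubated 20 h at 37 °C. ΣFIC calculated: ≤0.5 synergy, >0.5 to <2 additive, 2–4 indifference, >4 antagonism.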

[22] = system: Klebsiella pneumoniae; assay: Antibacterial activity against Klebsiella pneumoniae BAA-1706 after 18 to 22 hrs in presence of 1/4 times MIC colistin by broth microdilution method; type: functional; outline: as §5
[23] = system: Escherichia coli; assay: Antibacterial activity against Escherichia coli O157:H7 ATCC 35150 after 18 to 22 hrs in absence of colistin by broth microdilution method; type: functional
[24] = system: Enterococcus faecium; assay: Bactericidal activity against vancomycin-resistant Enterococcus faecium ATCC 700221 at 4 times MIC after 2 hrs by time-kill assay; type: functional; outline: as §3
[25] = system: HRT-18 cell line; assay: Cytotoxicity against human HRT18 cells assessed as reduction in cell viability at 20 ug/ml after 24 hrs by MTS assay; type: cell-based; conditions: hrt-18, 24 h; outline: as §7
[26] = system: Enterococcus faecalis; assay: Antibacterial activity against vancomycin-resistant Enterococcus faecalis ATCC 51299 assessed as ratio of MIC after and before 6 serial passages measured after 18 hrs by broth microdillution method; type: functional; outline: as §1
[27] = system: Staphylococcus aureus; assay: Antibacterial against Methicillin-Resistant Staphylococcus aureus after 18 to 20 hrs by broth microdilution method; type: functional
[28] = system: Enterococcus faecalis; assay: Synergistic antimicrobial activity against Enterococcus faecalis ATCC 49532 after 20 hrs in presence of ciprofloxacin by checkerboard assay; type: functional; outline: as §8
[29] = system: Pseudomonas aeruginosa; assay: Antibacterial activity against Pseudomonas aeruginosa ATCC 15442 after 18 to 22 hrs in presence of 1/4 times MIC colistin by broth microdilution method; type: functional; outline: as §5
[30] = system: Acinetobacter baumannii; assay: Antibacterial activity against Acinetobacter baumanii ATCC 19606 after 18 to 22 hrs in absence of colistin by broth microdilution method; type: functional; conditions: ATCC 19606 = CIP 70.34 = JCM 6841; outline: as §5
[31] = system: Acinetobacter baumannii; assay: Antibacterial activity against Acinetobacter baumanii ATCC 19606 after 18 to 22 hrs in presence of 1/4 times MIC colistin by broth microdilution method; type: functional; conditions: ATCC 19606 = CIP 70.34 = JCM 6841; outline: as §5
[32] = system: Enterococcus faecium; assay: Ratio of MBC50 to MIC50 for vancomycin-resistant Enterococcus faecium ATCC 700221; type: functional
[33] = system: Enterococcus faecium; assay: Bactericidal activity against vancomycin-resistant Enterococcus faecium ATCC 700221 at 4 times MIC after 24 hrs by time-kill assay; type: functional; outline: as §3
[34] = system: Enterococcus faecalis; assay: Antibacterial activity against Enterococcus faecalis ATCC 31975 at 4 to 8 times MIC after 48 hrs by broth microdillution method; type: functional
Outline: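 Single-step resistance selection. Cultures of 5 × 10^8 to 5 × 10^10 CFU/mL spread on TSA containing compound at 2×, 4× or 8× MIC and incubated aerobically at 37 °C for 48 h. Colony MICs rechecked by broth microdilution. Frequency calculated as resistant colonies per inoculum.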

[35] = system: HRT-18 cell line; assay: Cytotoxicity against human HRT18 cells assessed as reduction in cell viability at 40 ug/ml after 24 hrs by MTS assay; type: cell-based; conditions: hrt-18, 24 h; outline: as §7
[36] = system: Pseudomonas aeruginosa; assay: Antibacterial activity against Pseudomonas aeruginosa ATCC 15442 after 18 to 22 hrs in absence of colistin by broth microdilution method; type: functional
[37] = system: Enterococcus faecium; assay: Antibacterial activity against vancomycin-resistant Enterococcus faecium ATCC HM-968 assessed as ratio of MIC after and before 11 serial passages measured after 18 hrs by broth microdillution method; type: functional; outline: as §1
[38] = system: Enterococcus faecalis; assay: Antibacterial activity against vancomycin-resistant Enterococcus faecalis ATCC 51299 assessed as ratio of MIC after and before 11 serial passages measured after 18 hrs by broth microdillution method; type: functional; outline: as §1

Q: What does the source list for `CC(=O)NC[C@H]1CN(c2ccc(N3CCOCC3)c(F)c2)C(=O)O1` [LINEZOLID]?
A: Activity [1]: Active; MBC50 [2]: 16 µg/mL (≈ 47.4 µM); Ratio [3]: 1; Activity [4]: Active; MIC50 [5]: 2 µg/mL (≈ 5.93 µM); Ratio [6]: >4; MIC [7]: > 128 µg/mL; MIC [8]: 8 µg/mL (≈ 23.7 µM); MBC50 [9]: 64 µg/mL (≈ 190 µM); Ratio [10]: >4; MBC50 [11]: 128 µg/mL (≈ 379 µM); MIC [12]: 0.5 µg/mL (≈ 1.48 µM); MBC50 [13]: 64 µg/mL (≈ 190 µM); Activity [14]: Active; Activity [15]: Non-Toxic

Q: Which results are given for `C/C(=N\NC(=N)N)c1sc(-c2ccc(-c3ccccc3)cc2)nc1C`?
A: MIC [16]: > 128 µg/mL; Activity [17]: Non-Toxic; MIC [18]: > 128 µg/mL; MIC [19]: 1 µg/mL; MBC50 [2]: 16 µg/mL (≈ 45.8 µM); MIC50 [20]: 8 µg/mL (≈ 22.9 µM); fractional inhibitory concentration index (FICI) [21]: 0.63 - 1; MIC [22]: 2 µg/mL; MIC [23]: > 128 µg/mL; Activity [4]: Active; MIC50 [5]: 8 µg/mL (≈ 22.9 µM); Activity [24]: Active; Activity [25]: Non-Toxic; MIC [8]: 4 µg/mL (≈ 11.4 µM); Ratio [26]: 1; MIC [27]: 1.3 to 5.6 µg/mL (≈ 3.72 to 16 µM); fractional inhibitory concentration index (FICI) [28]: 0.63 - 1; MBC50 [9]: 16 µg/mL (≈ 45.8 µM); MIC [29]: 1 µg/mL; MBC50 [11]: 16 µg/mL (≈ 45.8 µM); MIC [30]: 8 µg/mL (≈ 22.9 µM); MIC [31]: 1 µg/mL; Ratio [32]: >4; Activity [33]: inactive; Activity [34]: Active; Activity [35]: Toxic; MIC [36]: > 128 µg/mL; Ratio [37]: 1; MIC [12]: 0.5 µg/mL (≈ 1.43 µM); Ratio [38]: 2
